Source: PubChem BioAssay
WT yeast gro inh = growth inhibition of WT strain, primary screen, mitochondrial fusion inhibitor project, WT and mutant strains, chemical genetic; inhibition, % at 10 µM; mitochondrial fusion phenotypic screen; hit rate 2.1% among 190,000; in the data active = inhibition above about 58%; tested in S. cerevisiae
RAM inhibit = inhibitors of the yeast RAM network, primary screen, dse1pr::URA3 reporter, 5-FOA selection; hit rate 1.8% among 190,000; inhibition, % at 50 µM; S. cerevisiae dse1pr::URA3 reporter, 5-FOA growth OD615, 2 d; analog-sensitive cbk1-as2 kinase mutant strain; AID 868, 2007;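 active = inhibition above a set limit, 3 SD over mean compound inhibition, cut at about 8.4% in these data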;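 note: inhibition rescues growth on 5-FOA so higher OD means more RAM inhibition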
ABCG2 block = ABCG2 efflux pump inhibitors, primary screen, multiplex with ABCB1, IgMXP3 cells, flow cytometry. JC-1 efflux. inhibition, % at 6.6 µM. hit rate 0.1% among 190,000;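 active = inhibition above 80%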
Target sequence (Q9UNQ0 whole entry, looked up): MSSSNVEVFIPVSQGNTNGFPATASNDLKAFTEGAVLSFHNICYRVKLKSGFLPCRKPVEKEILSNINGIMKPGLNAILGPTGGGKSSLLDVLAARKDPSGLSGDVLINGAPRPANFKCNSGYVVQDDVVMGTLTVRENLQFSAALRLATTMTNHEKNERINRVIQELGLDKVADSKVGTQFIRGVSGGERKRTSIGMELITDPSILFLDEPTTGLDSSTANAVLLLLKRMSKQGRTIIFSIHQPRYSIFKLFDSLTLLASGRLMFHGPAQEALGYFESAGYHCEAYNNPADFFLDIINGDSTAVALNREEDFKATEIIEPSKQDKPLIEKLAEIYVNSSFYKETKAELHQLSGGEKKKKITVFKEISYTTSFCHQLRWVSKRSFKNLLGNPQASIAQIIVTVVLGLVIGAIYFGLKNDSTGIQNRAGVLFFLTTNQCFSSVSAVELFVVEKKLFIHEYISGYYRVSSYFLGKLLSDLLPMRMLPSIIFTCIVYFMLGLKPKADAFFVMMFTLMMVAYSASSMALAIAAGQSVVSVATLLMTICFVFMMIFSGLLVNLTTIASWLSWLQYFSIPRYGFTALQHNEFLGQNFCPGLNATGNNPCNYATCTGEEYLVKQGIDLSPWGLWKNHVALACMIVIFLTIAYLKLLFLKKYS
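Test system: IgMXP3 cells (ABCG2) mixed with DDAO far-red-labelled CCRF-Adr cells (ABCB1). Reagent: JC-1 transporter substrate. Compound dosing: single test compound dose, 6.6 µM final. Times: 10 min compound exposure, 25 °C. Detection: flow cytometry of retained JC-1 fluorescence. Read-out basis: efflux inhibition in percent versus controls. Controls: nicardipine and DMSO wells.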
ABCB1 inh = ABCB1 efflux pump inhibitors, primary screen, cell-based, multiplex, flow cytometry, ABCG2 counter-screen | hit rate 0.067% among 190,000 | inhibition, % at 6.6 µM | ATP-dependent translocase ABCB1 (Homo sapiens), P08183 | CCRF-Adr cells, JC-1 efflux | AID 1326, 2008; in the data active = inhibition above about 40%;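 note: higher value means more JC-1 retained so stronger ABCB1 efflux block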
L major viab = Leishmania major promastigote growth inhibition, primary screen. inhibition, % at 10 µM. AID 1063, 2008. Leishmania major promastigotes, resazurin fluorescence viability. hit rate 9% among 200,000; in the data active = inhibition above about 50%;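 note: promastigotes grown with compound for 44 hours at 28 °C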
Large screens that a line does not name were inactive. Rows were chosen to be rich in hits. Some 12% of all compounds tested hit in one or more screens of this group.

O=C(NCc1ccc2c(c1)OCO2)c1ccc(CSCc2ccccc2Cl)o1	RAM inhibit 11
N#CCCN/N=C(/Cc1nc2ccccc2[nH]1)c1cccc(Cl)c1	L major viab 77.6
CSc1ccc(CN2CCN(CCC(C)C)C(CCO)C2)cc1 (stereo not drawn)	L major viab 78.0
Cc1ccc2cccc(OCC(=O)N3CC(C)CC(C)C3)c2n1 (stereo not drawn)	none
Cc1ccc(C(=O)NCCNS(C)(=O)=O)cc1	none
CCN1CCCc2cc(CN(CCN3CCOCC3)C(=S)Nc3ccc(OC)c(Cl)c3)ccc21	none
COc1cc(NS(=O)(=O)c2cc(C)ccc2OC)c(OC)cc1Cl	L major viab 99
COC(=O)c1c(NC(=O)CN2C(=O)NC3(CCc4ccccc4C3)C2=O)sc2c1CCCCC2 (stereo not drawn)	none
Cn1c(SCC(=O)N2c3ccccc3CCc3ccccc32)nnc1-c1cc2ccccc2cc1O	L major viab 98.0
Cc1nnc(SCc2ccccc2)nc1/C=C/NOCc1ccc(Cl)cc1Cl	RAM inhibit 8.5
CC(C)(C)C(=O)CSc1nnc(Nc2ccccc2)s1	none
COc1ccc(/C=C/C(=O)CCC(=O)O)cc1	none
COCCn1c(-c2ccccc2)nc2oc3cc(OC)ccc3c(=O)c2c1=O	none
O=c1c(-c2n[nH]c(=S)n2-c2ccccc2)cccn1Cc1cccc(Cl)c1	none
O=C(COc1ccc2c(c1)CCC2)N1CCc2ccccc21	L major viab 52
CCCCCC(=O)Nc1nc2ccccc2[nH]1	none
COc1cc(/C=N/OCC(=O)Nc2ccc(OC(F)F)cc2)ccc1OCc1ccccc1	RAM inhibit 8.4
COc1ccc(C(c2nnnn2CS(=O)(=O)c2ccc(C)cc2)N2CCN(Cc3ccccc3)CC2)cc1 (stereo not drawn)	L major viab 62.6 (no result: WT yeast gro inh, RAM inhibit, ABCG2 block, ABCB1 inh)
Cc1nonc1C(=O)N/N=C/c1ccc(O)cc1O	L major viab 98
CCOC(=O)c1c(N)sc(C(O)(C(F)(F)F)C(F)(F)F)c1-c1ccccc1	WT yeast gro inh 96.8
O=c1[nH]c(CN2CCc3ccccc3C2)nc2ccccc12	none
CCn1c(CSCc2ccc(Cl)cc2)nnc1SCC(=O)Nc1cccc(C(=O)O)c1	none
Nc1c(C(=O)Nc2ccccc2F)sc2nc(-c3ccco3)ccc12	RAM inhibit 9.2
O=C(c1ccc(Oc2ccc(C(F)(F)F)cc2[N+](=O)[O-])cc1)N1CCOCC1	L major viab 55
CC(=O)Nc1ccc(OCC(O)Cn2c3ccccc3c3ccccc32)cc1 (stereo not drawn)	L major viab 85
COc1ccc(C2CC(c3ccccc3)=NN2C(=O)CSc2ncccn2)cc1 (stereo not drawn)	RAM inhibit 11
CCN(CC)S(=O)(=O)c1cc(C(=O)NC2CCCCC2)ccc1C	none
COc1ccc(NC(=S)N2CCC(N(C)CCN3CCOCC3)CC2)cc1Cl	L major viab 76
COc1ccc(/C=C/C(=O)c2oc3ccc(F)cc3c2C)cc1	RAM inhibit 10.7
CC(C)C(=O)NCc1cc(-c2ccccc2)no1	none
Cn1c(=N)n(CC(O)c2cccc3ccccc23)c2ccccc21 (stereo not drawn)	L major viab 102
COc1ccccc1NC(=O)CC(c1ccc(OC(C)C)cc1)c1ccccc1OC (stereo not drawn)	none
Nc1ccccc1Nc1cc(-c2ccccc2)nn1-c1cccc(Cl)c1	WT yeast gro inh 68
Brc1ccc(-c2nnc(-c3ccccc3)c(N3CCSCC3)n2)cc1	WT yeast gro inh 63
Cc1cc(C2C(C#N)=C(N)Oc3n[nH]c(C)c32)c(C)s1 (stereo not drawn)	none
Cc1cc(C(=O)COC(=O)CC2Sc3ccccc3NC2=O)c(C)n1-c1ccc2c(c1)OCO2 (stereo not drawn)	L major viab 55
COc1ccc(CCn2nnnc2C(CC(C)C)N2CCN(c3ncccn3)CC2)cc1OC (stereo not drawn)	WT yeast gro inh 65.5
CCCCN(CC)Cc1ccc(CNC(=O)Nc2ccc(Cl)cc2)o1	L major viab 98
O=C1NCCN(C(=O)CCc2nnc(-c3ccsc3)o2)C1c1ccc(F)cc1 (stereo not drawn)	none
C=CCc1cc(Cl)ccc1OCCN1CC(C)OC(C)C1 (stereo not drawn)	L major viab 82.9
